According to ChEMBL document CHEMBL1148547, “The structure-activity relationships of mansonone F, a potent anti-MRSA sesquiterpenoid quinone: SAR studies on the C6 and C9 analogs” (2006):
In brackets after ≈: the same amount, converted by molar mass.

Assays:
Format in all cases: functional
Staphylococcus aureus [1] = assay: Antibacterial activity against methicillin-resistant Staphylococcus aureus
Outline: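 Agar dilution MIC on Mueller–Hinton agar, run per the NCCLS procedure. Test organisms were clinical isolates collected from Seoul hospitals between 1997 and 1999 and stored at -70 °C until use.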

Bacillus subtilis = assay: Antibacterial activity against Bacillus subtilis ATCC 6633
Outline: (§1)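 MIC by agar dilution on Mueller–Hinton agar, following the NCCLS procedure.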

Bacillus cereus = assay: Antibacterial activity against Bacillus cereus ATCC 27348; outline: as §1
Staphylococcus aureus [2] = assay: Antibacterial activity against Staphylococcus aureus ATCC 25923; outline: as §1
Klebsiella pneumoniae = assay: Antibacterial activity against Klebsiella pneumoniae ATCC 10031; outline: as §1
[3] = test system: Staphylococcus epidermidis; assay: Antibacterial activity against Staphylococcus epidermidis ATCC 12228; outline: as §1
Micrococcus luteus [4] = assay: Antibacterial activity against Micrococcus luteus ATCC 10240; outline: as §1
Micrococcus luteus [5] = assay: Antibacterial activity against Micrococcus luteus ATCC 9341; outline: as §1
Staphylococcus aureus [6] = assay: Antibacterial activity against Staphylococcus aureus; outline: as §1
Staphylococcus aureus [7] = assay: Antibacterial activity against Staphylococcus aureus ATCC 29213; outline: as §1
Staphylococcus aureus [8] = assay: Antibacterial activity against Staphylococcus aureus ATCC 6538P; outline: as §1

| Structure (SMILES) | MIC50 (Staphylococcus aureus [1]) [µg/mL] | MIC90 (Staphylococcus aureus [1]) [µg/mL] | also measured |
| --- | --- | --- | --- |
| CC1=COC2=C(C)C(=O)C(=O)c3c(CCC(C)C)ccc1c32 | 8 (≈ 27 µM) | 16 (≈ 54 µM) |  |
| COC(=O)c1ccc2c3c1C(=O)C(=O)C(C)=C3OC=C2C | 16 (≈ 56.3 µM) | 16 (≈ 56.3 µM) |  |
| CC(=O)C1=C2OC=C(C)c3ccc(C)c(c32)C(=O)C1=O | 16 (≈ 59.6 µM) | 32 (≈ 119 µM) |  |
| CN[C@H](CC(C)C)C(=O)N[C@H]1C(=O)N[C@@H](CC(N)=O)C(=O)N[C@H]2C(=O)N[C@H]3C(=O)N[C@H](C(=O)N[C@H](C(=O)O)c4cc(O)cc(O)c4-c4cc3ccc4O)[C@H](O)c3ccc(c(Cl)c3)Oc3cc2cc(c3O[C@@H]2O[C@H](CO)[C@@H](O)[C@H](O)[C@H]2O[C@H]2C[C@](C)(N)[C@H](O)[C@H](C)O2)Oc2ccc(cc2Cl)[C@H]1O [VANCOMYCIN] | 2 (≈ 1.38 µM) | 2 (≈ 1.38 µM) | MIC (Bacillus subtilis): 0.5 µg/mL (≈ 0.345 µM); MIC (Bacillus cereus): 4 µg/mL (≈ 2.76 µM); MIC (Staphylococcus aureus [2]): 8 µg/mL (≈ 5.52 µM); MIC (Klebsiella pneumoniae): > 32 µg/mL; MIC [3]: 8 µg/mL (≈ 5.52 µM); MIC (Micrococcus luteus [4]): 4 µg/mL (≈ 2.76 µM); MIC (Micrococcus luteus [5]): 8 µg/mL (≈ 5.52 µM) |
| CCCC1=C2OC=C(C)c3ccc(C)c(c32)C(=O)C1=O | 4 (≈ 14.9 µM) | 8 (≈ 29.8 µM) |  |
| CCCCCc1ccc2c3c1C(=O)C(=O)C(C)=C3OC=C2C | 4 (≈ 13.5 µM) | 8 (≈ 27 µM) |  |
| CC1=COC2=CC(=O)C(=O)c3cccc1c32 | > 32 | > 32 |  |
| CC1=COC2=C(C)C(=O)C(=O)c3c(C(C)C)ccc1c32 | 4 (≈ 14.9 µM) | 16 (≈ 59.6 µM) |  |
| CC1=COC2=C(C)C(=O)C(=O)c3c(C)ccc1c32 [MANSONONE F] | 2 (≈ 8.32 µM) | 4 (≈ 16.6 µM) | MIC (Staphylococcus aureus [6]; Smith): 4 µg/mL (≈ 16.6 µM); MIC (Staphylococcus aureus [6]; TMS 33): 8 µg/mL (≈ 33.3 µM); MIC (Staphylococcus aureus [6]; TMS 64): 8 µg/mL (≈ 33.3 µM); MIC (Staphylococcus aureus [6]; TMS 417): 4 µg/mL (≈ 16.6 µM); MIC (Bacillus subtilis): 2 µg/mL (≈ 8.32 µM); MIC (Bacillus cereus): 4 µg/mL (≈ 16.6 µM); MIC (Staphylococcus aureus [2]): 1 µg/mL (≈ 4.16 µM); MIC (Klebsiella pneumoniae): 8 µg/mL (≈ 33.3 µM); MIC (Staphylococcus aureus [7]): 4 µg/mL (≈ 16.6 µM); MIC (Staphylococcus aureus [8]): 4 µg/mL (≈ 16.6 µM); MIC [3]: 0.5 µg/mL (≈ 2.08 µM); MIC (Micrococcus luteus [4]): 1 µg/mL (≈ 4.16 µM); MIC (Micrococcus luteus [5]): 1 µg/mL (≈ 4.16 µM) |
| CCCCc1ccc2c3c1C(=O)C(=O)C(C)=C3OC=C2C | 0.5 (≈ 1.77 µM) | 0.5 (≈ 1.77 µM) | MIC (Staphylococcus aureus [6]; Smith): 0.25 µg/mL (≈ 0.885 µM); MIC (Staphylococcus aureus [6]; TMS 33): 0.5 µg/mL (≈ 1.77 µM); MIC (Staphylococcus aureus [6]; TMS 64): 0.25 µg/mL (≈ 0.885 µM); MIC (Staphylococcus aureus [6]; TMS 417): 0.25 µg/mL (≈ 0.885 µM); MIC (Bacillus subtilis): 0.5 µg/mL (≈ 1.77 µM); MIC (Bacillus cereus): 1 µg/mL (≈ 3.54 µM); MIC (Staphylococcus aureus [2]): 0.25 µg/mL (≈ 0.885 µM); MIC (Klebsiella pneumoniae): 2 µg/mL (≈ 7.08 µM); MIC (Staphylococcus aureus [7]): 0.25 µg/mL (≈ 0.885 µM); MIC (Staphylococcus aureus [8]): 0.25 µg/mL (≈ 0.885 µM); MIC [3]: 0.25 µg/mL (≈ 0.885 µM); MIC (Micrococcus luteus [4]): 0.25 µg/mL (≈ 0.885 µM); MIC (Micrococcus luteus [5]): 0.25 µg/mL (≈ 0.885 µM) |
| CCC1=C2OC=C(C)c3ccc(C)c(c32)C(=O)C1=O | 16 (≈ 62.9 µM) | > 32 |  |
| CC1=COC2=C(Br)C(=O)C(=O)c3c(C)ccc1c32 | 8 (≈ 26.2 µM) | 16 (≈ 52.4 µM) |  |
| CCCc1ccc2c3c1C(=O)C(=O)C(C)=C3OC=C2C | 1 (≈ 3.73 µM) | 4 (≈ 14.9 µM) |  |
| CC1=COC2=CC(=O)C(=O)c3c(C)ccc1c32 | 8 (≈ 35.4 µM) | 16 (≈ 70.7 µM) |  |
| CCc1ccc2c3c1C(=O)C(=O)C(C)=C3OC=C2C | 8 (≈ 31.5 µM) | 16 (≈ 62.9 µM) |  |
| COc1ccc2c3c1C(=O)C(=O)C(C)=C3OC=C2C | 8 (≈ 31.2 µM) | 8 (≈ 31.2 µM) |  |
| CC1=COC2=C(CBr)C(=O)C(=O)c3c(C)ccc1c32 | 16 (≈ 50.1 µM) | 16 (≈ 50.1 µM) |  |
| COC(=O)C1=C2OC=C(C)c3ccc(C)c(c32)C(=O)C1=O | 16 (≈ 56.3 µM) | 32 (≈ 113 µM) |  |
| CC1=COC2=C(C)C(=O)C(=O)c3cccc1c32 | 8 (≈ 35.4 µM) | 8 (≈ 35.4 µM) |  |
| CCCCCCc1ccc2c3c1C(=O)C(=O)C(C)=C3OC=C2C | 8 (≈ 25.8 µM) | 16 (≈ 51.5 µM) |  |
